Measurements from ChEMBL document CHEMBL1146243, “Design, synthesis, and biological evaluation of tricyclic heterocycle-tetraamine conjugates as potent NMDA channel blockers” (Bioorg Med Chem Lett, 2007).

Tests used:
[1] = target: Glutamate NMDA receptor; GRIN1/GRIN2B (Homo sapiens, UniProt Q05586+Q13224); test: Antagonist activity at recombinant NR1/NR2B receptor expressed in Xenopus laevis oocytes; format: functional, cell-based, Oocyte
Procedure, shortened: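 Xenopus oocytes injected with NR1 plus NR2B cRNAs at 1:5 (0.1–4 ng NR1 plus 0.5–20 ng NR2). Two-electrode voltage clamp at −70 mV. Receptors activated by superfused glycine and glutamate (10 µM). IC50 from concentration–inhibition curves using five or six concentrations. Means ± SEM of four oocytes.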

[2] = target: Glutamate NMDA receptor; GRIN1/GRIN2A (Homo sapiens, UniProt Q05586+Q12879); test: Antagonist activity at recombinant NR1/NR2A receptor expressed in Xenopus laevis oocytes; format: functional, cell-based, Oocyte
Chain of Glutamate NMDA receptor; GRIN1/GRIN2A (Q12879 whole entry, other chains not shown, the tested form may be a part): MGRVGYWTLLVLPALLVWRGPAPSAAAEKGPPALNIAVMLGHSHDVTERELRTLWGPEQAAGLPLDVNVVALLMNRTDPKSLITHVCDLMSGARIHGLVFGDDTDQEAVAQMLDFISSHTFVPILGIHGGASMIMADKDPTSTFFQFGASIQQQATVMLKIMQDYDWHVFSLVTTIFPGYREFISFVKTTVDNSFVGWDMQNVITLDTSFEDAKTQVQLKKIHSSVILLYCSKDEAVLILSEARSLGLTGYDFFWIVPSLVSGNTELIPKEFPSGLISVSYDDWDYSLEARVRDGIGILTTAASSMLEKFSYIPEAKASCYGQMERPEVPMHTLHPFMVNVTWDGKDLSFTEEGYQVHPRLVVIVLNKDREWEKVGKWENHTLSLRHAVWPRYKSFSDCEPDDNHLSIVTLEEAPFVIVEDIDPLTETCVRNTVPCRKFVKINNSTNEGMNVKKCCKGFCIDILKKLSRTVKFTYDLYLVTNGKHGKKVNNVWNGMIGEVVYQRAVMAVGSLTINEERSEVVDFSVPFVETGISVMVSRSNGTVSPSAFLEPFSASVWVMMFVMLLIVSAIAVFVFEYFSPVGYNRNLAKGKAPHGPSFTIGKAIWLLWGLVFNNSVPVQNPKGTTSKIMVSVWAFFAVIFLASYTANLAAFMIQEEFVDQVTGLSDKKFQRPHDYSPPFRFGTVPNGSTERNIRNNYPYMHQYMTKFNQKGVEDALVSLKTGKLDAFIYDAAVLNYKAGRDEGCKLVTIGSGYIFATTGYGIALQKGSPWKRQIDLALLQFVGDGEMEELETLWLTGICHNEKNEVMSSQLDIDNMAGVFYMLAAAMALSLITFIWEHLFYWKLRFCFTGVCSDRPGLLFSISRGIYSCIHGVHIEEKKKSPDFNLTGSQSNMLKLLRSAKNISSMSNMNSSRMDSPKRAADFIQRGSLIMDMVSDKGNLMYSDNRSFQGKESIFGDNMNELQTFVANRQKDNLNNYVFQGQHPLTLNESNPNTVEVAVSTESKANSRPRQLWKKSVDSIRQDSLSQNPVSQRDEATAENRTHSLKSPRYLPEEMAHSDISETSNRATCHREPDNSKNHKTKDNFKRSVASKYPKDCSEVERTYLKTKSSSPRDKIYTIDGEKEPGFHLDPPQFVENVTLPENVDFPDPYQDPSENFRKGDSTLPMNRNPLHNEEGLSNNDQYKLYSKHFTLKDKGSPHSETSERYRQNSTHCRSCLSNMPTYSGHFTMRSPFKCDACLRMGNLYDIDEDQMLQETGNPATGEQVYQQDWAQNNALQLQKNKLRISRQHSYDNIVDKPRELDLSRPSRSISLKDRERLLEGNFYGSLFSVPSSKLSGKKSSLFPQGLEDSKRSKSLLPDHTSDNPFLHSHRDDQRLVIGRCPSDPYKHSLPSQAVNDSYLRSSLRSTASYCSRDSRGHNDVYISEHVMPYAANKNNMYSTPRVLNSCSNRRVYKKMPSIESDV
Procedure, shortened: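 Two-electrode voltage clamp of oocytes injected with NR1 plus NR2A cRNA at 1:5 (0.1–4 ng NR1 plus 0.5–20 ng NR2), held at -70 mV. Receptors activated by superfused glycine and glutamate (10 µM). IC50 from concentration–inhibition curves over five or six concentrations; means ± SEM of four oocytes.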

FM3A = test: Cytotoxicity in mouse FM3A cells after 48 hrs; format: functional, cell-based
Procedure, shortened: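 FM3A cells (1 × 10⁴) cultured in ES medium with or without various compound concentrations at 37 °C for 48 h. Cells counted with 0.05% Trypan blue. IC50 as mean ± SD of triplicate determinations.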

Chain of Glutamate NMDA receptor; GRIN1/GRIN2B (Q13224 whole entry, other chains not shown, the tested form may be a part): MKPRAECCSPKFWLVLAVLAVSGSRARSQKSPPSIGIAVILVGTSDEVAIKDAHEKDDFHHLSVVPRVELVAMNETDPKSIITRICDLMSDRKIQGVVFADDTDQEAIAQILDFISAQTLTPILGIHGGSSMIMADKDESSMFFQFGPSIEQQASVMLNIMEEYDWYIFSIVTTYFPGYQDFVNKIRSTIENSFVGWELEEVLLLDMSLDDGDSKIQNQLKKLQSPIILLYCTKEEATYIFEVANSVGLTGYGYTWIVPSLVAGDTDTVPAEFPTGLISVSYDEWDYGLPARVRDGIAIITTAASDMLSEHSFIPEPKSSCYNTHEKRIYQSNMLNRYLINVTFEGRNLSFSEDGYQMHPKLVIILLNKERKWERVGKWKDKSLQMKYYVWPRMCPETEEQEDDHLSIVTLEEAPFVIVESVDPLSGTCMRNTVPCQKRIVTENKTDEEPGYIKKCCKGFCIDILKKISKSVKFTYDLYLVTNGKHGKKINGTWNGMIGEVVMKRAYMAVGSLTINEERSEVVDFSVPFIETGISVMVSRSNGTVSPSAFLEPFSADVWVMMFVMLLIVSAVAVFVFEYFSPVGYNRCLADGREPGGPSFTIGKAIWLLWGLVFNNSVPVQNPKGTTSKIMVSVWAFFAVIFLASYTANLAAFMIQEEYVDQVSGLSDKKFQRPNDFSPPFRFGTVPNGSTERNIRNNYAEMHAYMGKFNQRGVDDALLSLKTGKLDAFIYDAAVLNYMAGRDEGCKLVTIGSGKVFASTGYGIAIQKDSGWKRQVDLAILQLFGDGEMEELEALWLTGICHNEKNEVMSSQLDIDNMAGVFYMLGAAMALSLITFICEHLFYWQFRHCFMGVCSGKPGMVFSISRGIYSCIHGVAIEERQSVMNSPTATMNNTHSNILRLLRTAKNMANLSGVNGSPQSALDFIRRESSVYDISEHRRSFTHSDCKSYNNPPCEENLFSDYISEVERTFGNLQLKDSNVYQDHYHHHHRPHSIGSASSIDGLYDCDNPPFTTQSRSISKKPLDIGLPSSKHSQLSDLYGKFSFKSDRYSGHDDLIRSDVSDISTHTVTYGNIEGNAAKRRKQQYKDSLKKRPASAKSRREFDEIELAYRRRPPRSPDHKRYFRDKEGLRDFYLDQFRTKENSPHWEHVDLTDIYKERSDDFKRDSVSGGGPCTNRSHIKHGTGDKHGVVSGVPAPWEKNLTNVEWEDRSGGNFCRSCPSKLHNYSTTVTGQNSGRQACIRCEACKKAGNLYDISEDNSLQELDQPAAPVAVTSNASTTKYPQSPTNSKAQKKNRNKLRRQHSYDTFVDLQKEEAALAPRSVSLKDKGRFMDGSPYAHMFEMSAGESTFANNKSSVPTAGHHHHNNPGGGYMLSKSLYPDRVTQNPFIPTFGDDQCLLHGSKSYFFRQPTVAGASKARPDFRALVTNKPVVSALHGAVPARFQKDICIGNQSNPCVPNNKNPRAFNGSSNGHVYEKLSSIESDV

Compound	IC50 [1] [nM]	IC50 [2] [nM]	IC50 (FM3A) [nM]
NCCCNCCCCNCCCNC(=O)c1ccc2c(c1)C(=O)c1ccccc1C2=O	491	392	14900
NCCCNCCCCNCCCNC(=O)N1c2ccccc2CCc2ccccc21	442	958	102000
NCCCNCCCCNCCCNC(=O)n1c2ccccc2c2ccccc21	83	145	31300
NCCCNCCCCNCCCNC(=O)N1c2ccccc2C=Cc2ccccc21	199	203	97600
NCCCNCCCCNCCCNC(=O)N1c2ccccc2Sc2ccccc21	348	215	57100
NCCCCNCCCNCCCCNC(=O)n1c2ccccc2c2ccccc21	189	211	42300
CC12CC3CC(C)(C1)CC(N)(C3)C2 [MEMANTINE]			147000

Second part, led by results:

IC50 [1] [nM]	Compound	IC50 [2] [nM]	IC50 (FM3A) [nM]
335	NCCCCNCCCNCCCCNC(=O)N1c2ccccc2C=Cc2ccccc21	198	115000
293	NCCCCNCCCCNCCCCNC(=O)N1c2ccccc2C=Cc2ccccc21		132000
270	NCCCCNCCCNCCCCNC(=O)N1c2ccccc2CCc2ccccc21	117	169000
142	NCCCCNCCCCNCCCCNC(=O)N1c2ccccc2CCc2ccccc21		133000
108	NCCCCNCCCNCCCCNC(=O)N1c2ccccc2Sc2ccccc21	78	32500
108	NCCCCNCCCCNCCCCNC(=O)N1c2ccccc2Sc2ccccc21	127	40400
166	NCCCCNCCCCNCCCCNC(=O)n1c2ccccc2c2ccccc21	111	84200
